pIC50: −log10 of the molar value.
Key:
[1] = Growth inhibition of human UO31 cells after 48 hrs; format: functional; conditions: UO-31, 48 h
How it was run: (§1)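 Run by the NCI 58-cell-line screen under its standard cytotoxicity protocol. Compounds were first tested at a single dose, then at five doses. Cells were exposed to compound for 48 h.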

[2] = Growth inhibition of human BT549 cells after 48 hrs; format: functional; conditions: BT-549, 48 h
How it was run: (§2)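 NCI-60 human tumour cell line panel screen run at the US National Cancer Institute under its standard cytotoxicity protocol. It covers leukaemia, NSCLC, colon, CNS, melanoma, ovarian, renal, prostate and breast lines. An initial single-dose test was followed by five-dose testing with 48 h compound exposure.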

T47D = assay: Growth inhibition of human T47D cells after 48 hrs; format: functional; how it was run: as §1
[3] = Growth inhibition of human LOXIMVI cells after 48 hrs; format: functional; conditions: LOX IMVI; how it was run: as §2
A-431 = assay: Cytotoxicity against human A431 cells assessed as cell viability after 24 hrs incubation by MTT assay; format: functional, cell-based; conditions: A-431, 24 h
How it was run: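 Cell lines came from DSMZ; primary human fibroblasts served as non-cancer controls. Cells were grown in medium with 10% FCS, seeded at 50,000 cells/ml, and grown 2 days at 37 °C, 10% CO2. Serial dilutions were then added for 24 h. MTT (final 0.5 mg/ml) was added for 2 h. Formazan was pelleted, PBS-washed, dissolved in isopropanol/0.4% HCl and read at 590 nm. Two parallel experiments were run. IC50 was taken as the concentration giving 50% of untreated-control absorbance.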

Saccharomyces cerevisiae = assay: Antimicrobial activity against Saccharomyces cerevisiae assessed as inhibition at 20 ug/6 mm disk after 1 to 2 days by agar diffusion assay; format: functional
How it was run: (§3)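 Standard agar diffusion: 6-mm paper disks loaded with 20 µg of compound were placed on inoculated plates. Inhibition-zone diameter (mm) was read after 1 and 2 days of growth.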

Aspergillus niger = assay: Antimicrobial activity against Aspergillus niger assessed as inhibition at 20 ug/6 mm disk after 1 to 2 days by agar diffusion assay; format: functional; how it was run: as §3
Micrococcus luteus = assay: Antimicrobial activity against Micrococcus luteus assessed as inhibition at 20 ug/6 mm disk after 1 to 2 days by agar diffusion assay; format: functional; how it was run: as §3
Staphylococcus aureus = assay: Antimicrobial activity against Staphylococcus aureus assessed as inhibition at 20 ug/6 mm disk after 1 to 2 days by agar diffusion assay; format: functional; how it was run: as §3
[4] = Lipophilicity, log K of the compound by HPLC analysis
HL-60(TB) = assay: Growth inhibition of human HL-60(TB) cells after 48 hrs; format: functional; conditions: HL-60, 48 h; how it was run: as §2
K562 = assay: Growth inhibition of human K562 cells after 48 hrs; format: functional; conditions: K562, 48 h; how it was run: as §2
[5] = Growth inhibition of human MOLT4 cells after 48 hrs; format: functional; conditions: MOLT-4, 48 h; how it was run: as §2
[6] = Growth inhibition of human RPMI8226 cells after 48 hrs; format: functional; conditions: RPMI-8226, 48 h; how it was run: as §2
A549 = assay: Growth inhibition of human A549/ATCC cells after 48 hrs; format: functional; conditions: A549, 48 h; how it was run: as §2
[7] = Growth inhibition of human HOP92 cells after 48 hrs; format: functional; conditions: HOP-92, 48 h; how it was run: as §2
NCI-H23 = assay: Growth inhibition of human NCI-H23 cells after 48 hrs; format: functional; conditions: NCI-H23, 48 h; how it was run: as §2
NCI-H522 = assay: Growth inhibition of human NCI-H522 cells after 48 hrs; format: functional; conditions: NCI-H522, 48 h; how it was run: as §2
[8] = Growth inhibition of human HCT116 cells after 48 hrs; format: functional; conditions: HCT-116, 48 h; how it was run: as §2
HT-29 = assay: Growth inhibition of human HT-29 cells after 48 hrs; format: functional; conditions: HT-29, 48 h; how it was run: as §2
SF-268 = assay: Growth inhibition of human SF268 cells after 48 hrs; format: functional; conditions: SF-268, 48 h; how it was run: as §2
SNB-19 = assay: Growth inhibition of human SNB19 cells after 48 hrs; format: functional; conditions: SNB-19, 48 h; how it was run: as §1
SNB-75 = assay: Growth inhibition of human SNB75 cells after 48 hrs; format: functional; conditions: SNB-75, 48 h; how it was run: as §1
MDA-MB-435 = assay: Growth inhibition of human MDA-MB-435 cells after 48 hrs; format: functional; conditions: MDA-MB-435, 48 h; how it was run: as §2
SK-MEL-2 = assay: Growth inhibition of human SK-MEL-2 cells after 48 hrs; format: functional; conditions: SK-MEL-2, 48 h; how it was run: as §2
SK-MEL-5 = assay: Growth inhibition of human SK-MEL-5 cells after 48 hrs; format: functional; conditions: SK-MEL-5, 48 h; how it was run: as §1
[9] = Growth inhibition of human UACC257 cells after 48 hrs; format: functional; conditions: UACC-257, 48 h; how it was run: as §1
[10] = Growth inhibition of human UACC62 cells after 48 hrs; format: functional; conditions: UACC-62, 48 h; how it was run: as §1
[11] = Growth inhibition of human OVCAR4 cells after 48 hrs; format: functional; conditions: OVCAR-4, 48 h; how it was run: as §2
[12] = Growth inhibition of human OVCAR8 cells after 48 hrs; format: functional; conditions: OVCAR-8, 48 h; how it was run: as §2
SK-OV-3 = assay: Growth inhibition of human SKOV3 cells after 48 hrs; format: functional; conditions: SK-OV-3, 48 h; how it was run: as §1
A498 = assay: Growth inhibition of human A498 cells after 48 hrs; format: functional; conditions: A498, 48 h; how it was run: as §2
[13] = read-out: pLC50 (the source's name) (converted)

## CC1=C(SCCC(=O)OCC(=O)NCCC[Te]c2ccccc2)C(=O)c2ccccc2C1=O
[1]
  GI50: 1.86 µM
  LC50: 36.3 µM
[1]; read-out: pTGI (converted)
  TGI: 9.55 µM
[2]
  GI50: 1.66 µM
  LC50 (concentration killing 50% of cells): 9.77 µM
[2]; read-out: pTGI (converted)
  TGI: 4.07 µM
T47D
  GI50: 2 µM
  LC50: > 100 µM
T47D; read-out: pTGI (converted)
  TGI: 5.75 µM
[3]
  GI50: 2.14 µM
  LC50: 75.9 µM
[3]; read-out: pTGI (converted)
  TGI: 5.37 µM
A-431
  pIC50: 6.00
Saccharomyces cerevisiae
  diameter of the inhibition zone (DIZ): 0 mm
Aspergillus niger
  diameter of the inhibition zone (DIZ): 19 mm
Micrococcus luteus
  diameter of the inhibition zone (DIZ): 11 mm
Staphylococcus aureus
  diameter of the inhibition zone (DIZ): 13 mm
[4]
  log K: -0.56
HL-60(TB)
  GI50: 2.57 µM
HL-60(TB); [13]
  CC50: > 100 µM
HL-60(TB); read-out: pTGI (converted)
  TGI: 7.24 µM
K562
  GI50: 3.55 µM
K562; [13]
  CC50: > 100 µM
K562; read-out: pTGI (converted)
  TGI: 34.7 µM
[5]
  GI50: 3.16 µM
[5]; [13]
  CC50: > 100 µM
[5]; read-out: pTGI (converted)
  TGI: 9.77 µM
[6]
  GI50: 2.57 µM
[6]; [13]
  CC50: > 100 µM
[6]; read-out: pTGI (converted)
  TGI: 9.33 µM
A549
  GI50: 1.29 µM
A549; [13]
  CC50: > 100 µM
A549; read-out: pTGI (converted)
  TGI: 3.63 µM
[7]
  GI50: 1.58 µM
[7]; [13]
  CC50: 19.5 µM
[7]; read-out: pTGI (converted)
  TGI: 4.9 µM
NCI-H23
  GI50: 2.29 µM
NCI-H23; [13]
  CC50: 44.7 µM
NCI-H23; read-out: pTGI (converted)
  TGI: 7.41 µM
NCI-H522
  GI50: 2.51 µM
NCI-H522; [13]
  CC50: 47.9 µM
NCI-H522; read-out: pTGI (converted)
  TGI: 10.2 µM
[8]
  GI50: 1.66 µM
[8]; [13]
  CC50: 11.5 µM
[8]; read-out: pTGI (converted)
  TGI: 4.17 µM
HT-29
  GI50: 3.31 µM
HT-29; [13]
  CC50: > 100 µM
HT-29; read-out: pTGI (converted)
  TGI: 11 µM
SF-268
  GI50: 3.02 µM
SF-268; [13]
  CC50: 37.2 µM
SF-268; read-out: pTGI (converted)
  TGI: 9.55 µM
SNB-19
  GI50: 2.63 µM
SNB-19; [13]
  CC50: 42.7 µM
SNB-19; read-out: pTGI (converted)
  TGI: 10.2 µM
SNB-75
  GI50: 1.48 µM
SNB-75; [13]
  CC50: 24.5 µM
SNB-75; read-out: pTGI (converted)
  TGI: 5.89 µM
MDA-MB-435
  GI50: 4.27 µM
MDA-MB-435; [13]
  CC50: 57.5 µM
MDA-MB-435; read-out: pTGI (converted)
  TGI: 15.8 µM
SK-MEL-2
  GI50: 2.09 µM
SK-MEL-2; [13]
  CC50: 12.9 µM
SK-MEL-2; read-out: pTGI (converted)
  TGI: 4.79 µM
SK-MEL-5
  GI50: 1.29 µM
SK-MEL-5; [13]
  CC50: 5.25 µM
SK-MEL-5; read-out: pTGI (converted)
  TGI: 2.63 µM
[9]
  GI50: 2.75 µM
[9]; [13]
  CC50: 32.4 µM
[9]; read-out: pTGI (converted)
  TGI: 7.94 µM
[10]
  GI50: 1.86 µM
[10]; [13]
  CC50: 13.5 µM
[10]; read-out: pTGI (converted)
  TGI: 4.57 µM
[11]
  GI50: 2.14 µM
  LC50: 29.5 µM
[11]; read-out: pTGI (converted)
  TGI: 7.41 µM
[12]
  GI50: 2.75 µM
  LC50: 51.3 µM
[12]; read-out: pTGI (converted)
  TGI: 11.5 µM
SK-OV-3
  GI50: 1.74 µM
SK-OV-3; [13]
  CC50: 12.3 µM
SK-OV-3; read-out: pTGI (converted)
  TGI: 4.37 µM
A498
  GI50: 2 µM
  LC50: 30.2 µM
A498; read-out: pTGI (converted)
  TGI: 7.41 µM
other
  Retention_time: 0.928 min

Source: ChEMBL document CHEMBL3351600, “Sulfur, selenium and tellurium pseudopeptides: synthesis and biological evaluation” (Bioorg Med Chem, 2014)
